Assay results: ChEMBL document CHEMBL2146441, “2,6-Disubstituted imidazo[2,1-b][1,3,4]thiadiazoles: search for anticancer agents” (2012)

Assays:
Assay type in all cases: functional
SF-268 = assay: Cytotoxicity against human SF268 cells assessed as cell growth at 10^-5 M after 48 hrs by SRB assay; conditions: SF-268, 48 h, read-out: Activity
SF-539 = assay: Cytotoxicity against human SF539 cells assessed as cell growth at 10^-5 M after 48 hrs by SRB assay; conditions: SF-539, 48 h, read-out: Activity
UACC-62 = assay: Growth inhibition of human UACC62 cells after 48 hrs by SRB assay; conditions: UACC-62, 48 h; for CC50: read-out: LC50 (the source's name)
Outline: (§1)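 Adherent NCI-60 lines grown in RPMI 1640 with 5% FBS, seeded at 5000–40,000 cells/well, and preincubated 24 h at 37 °C, 5% CO2. Compound, stocked in DMSO, given either once at 10^-5 M or at five 10-fold dilutions for 48 h. Cells fixed with cold TCA (final 10%), stained with 0.4% SRB, and read at 515 nm. GI50 taken as 50% reduction in net protein increase versus time-zero and control plates.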

OVCAR-4 = assay: Growth inhibition of human OVCAR4 cells after 48 hrs by SRB assay; conditions: OVCAR-4, 48 h; outline: as §1
OVCAR-8 [1] = assay: Growth inhibition of human OVCAR8 cells after 48 hrs by SRB assay; conditions: OVCAR-8, 48 h; for CC50: read-out: LC50 (the source's name); outline: as §1
[2] = Cytotoxicity against human Hs 578T cells assessed as cell growth at 10^-5 M after 48 hrs by SRB assay; conditions: read-out: Activity
Outline: (§2)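 NCI-60 five-dose screen. Cells were grown in RPMI 1640 with 5% FBS and seeded at 5000–40,000 cells/well according to doubling time. They were pre-incubated 24 h at 37 °C in 5% CO₂, and time-zero (Tz) plates were TCA-fixed at drug addition. Five 10-fold dilutions of DMSO stock were applied for 48 h. Read-out was SRB staining, 515 nm absorbance, with percent growth calculated versus Tz and untreated control.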

MOLT-4 = assay: Cytotoxicity against human MOLT4 cells assessed as cell growth at 10^-7 M after 48 hrs by SRB assay; conditions: MOLT-4, 48 h, read-out: Activity
SR = assay: Cytotoxicity against human SR cells assessed as cell growth at 10^-7 M after 48 hrs by SRB assay; conditions: read-out: Activity
HCC 2998 = assay: Cytotoxicity against human HCC2998 cells assessed as cell growth at 10^-7 M after 48 hrs by SRB assay; conditions: HCC 2998, 48 h, read-out: Activity; outline: as §2
LOX IMVI = assay: Cytotoxicity against human LOXIMVI cells assessed as cell growth at 10^-7 M after 48 hrs by SRB assay; conditions: read-out: Activity
SK-MEL-28 = assay: Cytotoxicity against human SK-MEL-28 cells assessed as cell growth at 10^-4 M after 48 hrs by SRB assay; conditions: SK-MEL-28, 48 h, read-out: Activity
IGROV-1 [3] = assay: Cytotoxicity against human IGROV1 cells assessed as cell growth at 10^-4 M after 48 hrs by SRB assay; conditions: IGROV-1, 48 h, read-out: Activity; outline: as §2
[4] = Cytotoxicity against human Hs 578T cells assessed as cell growth at 10^-4 M after 48 hrs by SRB assay; conditions: read-out: Activity; outline: as §2
T47D = assay: Cytotoxicity against human T47D cells assessed as cell growth at 10^-4 M after 48 hrs by SRB assay; conditions: read-out: Activity
[5] = Growth inhibition of human Hs 578T cells after 48 hrs by SRB assay; outline: as §1
OVCAR-8 [6] = assay: Cytotoxicity against human OVCAR8 cells assessed as cell growth at 10^-7 M after 48 hrs by SRB assay; conditions: OVCAR-8, 48 h, read-out: Activity
A498 = assay: Cytotoxicity against human A498 cells assessed as cell growth at 10^-7 M after 48 hrs by SRB assay; conditions: A498, 48 h, read-out: Activity
Outline: (§3)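 NCI-60 screen: lines kept in RPMI 1640 with 5% FBS, seeded at 5000–40,000 cells/well by doubling time, preincubated 24 h at 37 °C in 5% CO2. Time-zero plates TCA-fixed at drug addition. DMSO stocks diluted in medium, 48 h exposure. Fixation in cold TCA (final 10% adherent, 16% suspension), 0.4% SRB stain, solubilised in 10 mM Tris base, A515. Percent growth computed against control and time-zero.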

RXF 393 = assay: Cytotoxicity against human RXF393 cells assessed as cell growth at 10^-7 M after 48 hrs by SRB assay; conditions: RXF 393, 48 h, read-out: Activity
MCF7 = assay: Cytotoxicity against human MCF7 cells assessed as cell growth at 10^-7 M after 48 hrs by SRB assay; conditions: MCF7, 48 h, read-out: Activity
HOP-92 = assay: Cytotoxicity against human HOP92 cells assessed as cell growth at 10^-8 M after 48 hrs by SRB assay; conditions: HOP-92, 48 h, read-out: Activity; outline: as §2
HCT-116 [7] = assay: Cytotoxicity against human HCT116 cells assessed as cell growth at 10^-8 M after 48 hrs by SRB assay; conditions: HCT-116, 48 h, read-out: Activity; outline: as §2
Malme-3M [8] = assay: Cytotoxicity against human MALME-3M cells assessed as cell growth at 10^-8 M after 48 hrs by SRB assay; conditions: read-out: Activity
ACHN = assay: Cytotoxicity against human ACHN cells assessed as cell growth at 10^-8 M after 48 hrs by SRB assay; conditions: read-out: Activity; outline: as §3
BT-549 = assay: Cytotoxicity against human BT549 cells assessed as cell growth at 10^-8 M after 48 hrs by SRB assay; conditions: BT-549, 48 h, read-out: Activity; outline: as §3
MDA-MB-468 = assay: Cytotoxicity against human MDA-MB-468 cells assessed as cell growth at 10^-8 M after 48 hrs by SRB assay; conditions: MDA-MB-468, 48 h, read-out: Activity
HCT-116 [9] = assay: Cytotoxicity against human HCT116 cells assessed as cell growth at 10^-6 M after 48 hrs by SRB assay; conditions: HCT-116, 48 h, read-out: Activity; outline: as §2
HCT-15 = assay: Cytotoxicity against human HCT15 cells assessed as cell growth at 10^-6 M after 48 hrs by SRB assay; conditions: HCT-15, 48 h, read-out: Activity; outline: as §2
SW-620 = assay: Cytotoxicity against human SW620 cells assessed as cell growth at 10^-6 M after 48 hrs by SRB assay; conditions: SW-620, 48 h, read-out: Activity
Malme-3M [10] = assay: Cytotoxicity against human MALME-3M cells assessed as cell growth at 10^-6 M after 48 hrs by SRB assay; conditions: read-out: Activity
IGROV-1 [11] = assay: Cytotoxicity against human IGROV1 cells assessed as cell growth at 10^-6 M after 48 hrs by SRB assay; conditions: IGROV-1, 48 h, read-out: Activity; outline: as §2
OVCAR-8 [12] = assay: Cytotoxicity against human OVCAR8 cells assessed as cell growth at 10^-6 M after 48 hrs by SRB assay; conditions: OVCAR-8, 48 h, read-out: Activity
IGROV-1 [13] = assay: Growth inhibition of human IGROV1 cells after 48 hrs by SRB assay; conditions: IGROV-1, 48 h; for CC50: read-out: LC50 (the source's name); outline: as §1

## COc1ccc(-c2nn3cc(-c4ccc(O)cc4O)nc3s2)cc1
SF-268
  growth at 10 µM: 14%
SF-539
  growth at 10 µM: -82%
UACC-62
  GI50: 3.47 µM
  TGI: 17.7 µM
  CC50: 59.4 µM
OVCAR-4
  GI50: 1380 nM
  TGI: 3.39 µM
OVCAR-8 [1]
  GI50: 2.63 µM
  TGI: > 100 µM
  CC50: > 100 µM
[2]
  growth at 10 µM: -2%
MOLT-4
  growth at 0.1 µM: 89%
SR
  growth at 0.1 µM: 85%
HCC 2998
  growth at 0.1 µM: 94%
LOX IMVI
  growth at 0.1 µM: 94%
SK-MEL-28
  growth at 100 µM: -26%
IGROV-1 [3]
  growth at 100 µM: -7%
[4]
  growth at 100 µM: -1%
T47D
  growth at 100 µM: -20%
[5]
  GI50: 1920 nM
  LC50 (concentration killing 50% of starting cells): > 100 µM
  TGI: 9.27 µM
OVCAR-8 [6]
  growth at 0.1 µM: 98%
A498
  growth at 0.1 µM: 70%
RXF 393
  growth at 0.1 µM: 104%
MCF7
  growth at 0.1 µM: 89%
HOP-92
  growth at 0.01 µM: 73%
HCT-116 [7]
  growth at 0.01 µM: 94%
Malme-3M [8]
  growth at 0.01 µM: 87%
ACHN
  growth at 0.01 µM: 103%
BT-549
  growth at 0.01 µM: 94%
MDA-MB-468
  growth at 0.01 µM: 96%
HCT-116 [9]
  growth at 1 µM: 86%
HCT-15
  growth at 1 µM: 93%
SW-620
  growth at 1 µM: 86%
Malme-3M [10]
  growth at 1 µM: 61%
IGROV-1 [11]
  growth at 1 µM: 72%
OVCAR-8 [12]
  growth at 1 µM: 81%
IGROV-1 [13]
  GI50: 2230 nM
  TGI: 37.4 µM
  CC50: > 100 µM

## COc1ccc(-c2nn3cc(-c4cccc(N)c4)nc3s2)cc1
SF-268
  growth at 10 µM: 26%
SF-539
  growth at 10 µM: -11%
UACC-62
  GI50: 2.92 µM
  TGI: 24.4 µM
  CC50: > 100 µM
OVCAR-4
  GI50: 1540 nM
  TGI: 15.1 µM
OVCAR-4; read-out: LC50 (the source's name)
  CC50: > 100 µM
OVCAR-8 [1]
  GI50: 4.97 µM
  TGI: 23 µM
  CC50: 89.9 µM
[2]
  growth at 10 µM: 6%
MOLT-4
  growth at 0.1 µM: 100%
SR
  growth at 0.1 µM: 102%
HCC 2998
  growth at 0.1 µM: 96%
LOX IMVI
  growth at 0.1 µM: 92%
SK-MEL-28
  growth at 100 µM: -39%
IGROV-1 [3]
  growth at 100 µM: -18%
[4]
  growth at 100 µM: -10%
T47D
  growth at 100 µM: -14%
[5]
  GI50: 2330 nM
  LC50 (concentration killing 50% of starting cells): > 100 µM
  TGI: 23.3 µM
OVCAR-8 [6]
  growth at 0.1 µM: 107%
A498
  growth at 0.1 µM: 79%
RXF 393
  growth at 0.1 µM: 85%
MCF7
  growth at 0.1 µM: 78%
HOP-92
  growth at 0.01 µM: 71%
HCT-116 [7]
  growth at 0.01 µM: 99%
Malme-3M [8]
  growth at 0.01 µM: 102%
ACHN
  growth at 0.01 µM: 106%
BT-549
  growth at 0.01 µM: 102%
MDA-MB-468
  growth at 0.01 µM: 94%
HCT-116 [9]
  growth at 1 µM: 90%
HCT-15
  growth at 1 µM: 86%
SW-620
  growth at 1 µM: 86%
Malme-3M [10]
  growth at 1 µM: 71%
IGROV-1 [11]
  growth at 1 µM: 72%
OVCAR-8 [12]
  growth at 1 µM: 94%
IGROV-1 [13]
  GI50: 2650 nM
  TGI: 34.4 µM
  CC50: > 100 µM
